For test [1], the target named is T1, Glucagon-like peptide 1 receptor (Homo sapiens, UniProt P43220). As to the kind of experiment: Positive allosteric modulator activity at human GLP-1R expressed in PSC-HEK293 cells assessed as potentiation of oxyntomodulin-induced cAMP accumulation incubated for 30 mins by HTRF cAMP assay relative to control. The test is classed as functional, cell-based. In short, it runs like this:
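Counterscreen in HEK293 cells with recombinant receptor, 2000 cells/well, 2 mM IBMX, 30 min at room temperature. Compound tested with 10 nM oxyntomodulin (GLP-1R cells) or with GLP-1(9-36)NH2 in glucagon-receptor-overexpressing cells. cAMP read by HTRF at 665/620 nm.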
Background: Cyclic AMP is a second messenger, typically raised through Gs and lowered through Gi signalling.

Test [2] deals with HEK293. As to the kind of experiment: Effect on cAMP accumulation in parental HEK293 cells incubated for 30 mins by HTRF cAMP assay. To be noted: Homo sapiens. Format: functional, cell-based.
The target in test [3] is T1, Glucagon-like peptide 1 receptor. As to the kind of experiment: Positive allosteric modulator activity at GLP-1R in human 1.1B4 cells in presence of EC20 level of GLP1(9-36)NH2 incubated for 30 mins by HTRF cAMP assay relative to control. The test is classed as functional, cell-based. In a few lines: (§1)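 Human pancreatic β-cell line 1.1B4, 20,000 cells/well cultured overnight, washed twice; compound concentration-response with fixed 10 nM GLP1(9-36)NH2, 30 min. cAMP by HTRF 665/620 ratio, normalised to buffer (1x HBSS, 0.1% BSA, 1 mM IBMX; 0%) and GLP-1(7-36)NH2 (100%); 4-parameter logistic fit.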
(In general: In TR-FRET formats the signal depends on donor and acceptor labels being close together.)

Test [4] shares this target. As to the kind of experiment: Positive allosteric modulator activity at human GLP-1R expressed in PSC-HEK293 cells assessed as potentiation of cAMP accumulation incubated for 30 mins by HTRF cAMP assay.
For test [5] the target is unchanged. As to the kind of experiment: Positive allosteric modulator activity at GLP-1R in human 1.1B4 cells in presence of EC20 level of GLP1(9-36)NH2 incubated for 30 mins by HTRF cAMP assay. To be noted: read-out: EC50. Format: functional, cell-based. In short, it runs like this:
as §1

The target in test [6] is Glucagon receptor (Homo sapiens) (UniProt P47871). As to the kind of experiment: Activity at human GCGR expressed in PSC-HEK293 cells incubated for 30 mins by HTRF cAMP assay. Format: functional, cell-based.
Test [7] has as its target T1, Glucagon-like peptide 1 receptor. As to the kind of experiment: Positive allosteric modulator activity at human GLP-1R expressed in PSC-HEK293 cells assessed as potentiation of GLP-1(7-36)NH2-induced cAMP accumulation incubated for 30 mins by HTRF cAMP assay relative to control. The test is classed as functional, cell-based.
Test [8] concerns the target T2, Glucagon-like peptide 1 receptor (Mus musculus) (UniProt O35659).
T2 sequence (whole entry): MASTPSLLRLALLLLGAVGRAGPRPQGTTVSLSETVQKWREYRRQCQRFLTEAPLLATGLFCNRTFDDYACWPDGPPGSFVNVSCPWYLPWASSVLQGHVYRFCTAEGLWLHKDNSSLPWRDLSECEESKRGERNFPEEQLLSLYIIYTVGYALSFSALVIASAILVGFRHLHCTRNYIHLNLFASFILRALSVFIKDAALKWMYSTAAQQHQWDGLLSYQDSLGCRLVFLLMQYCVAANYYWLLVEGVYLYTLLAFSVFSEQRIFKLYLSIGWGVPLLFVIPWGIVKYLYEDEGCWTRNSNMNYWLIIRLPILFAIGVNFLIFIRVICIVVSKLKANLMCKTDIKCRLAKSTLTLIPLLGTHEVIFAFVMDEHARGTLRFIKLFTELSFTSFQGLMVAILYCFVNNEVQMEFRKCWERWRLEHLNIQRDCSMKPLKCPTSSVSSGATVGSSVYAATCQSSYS
In words: Inhibition of 15 mM glucose-mediated increase in intracellular Ca2+ level in mouse MIN6-c4 cells at 0.12 to 30 uM by FLIPR assay relative to control. Format: functional, cell-based.

Test [9] addresses T1, Glucagon-like peptide 1 receptor. In words: Positive allosteric modulator activity at human GLP-1R expressed in PSC-HEK293 cells assessed as potentiation of GLP1(9-36)NH2-induced cAMP accumulation by measuring shift in EC50 of endogenous GLP1(9-36)NH2 at 10 uM incubated for 30 mins by HTRF cAMP assay relative to control. Format: functional, cell-based. In a few lines:
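Thawed frozen PSC-HEK293 cells stably expressing human GLP-1R, 2000 cells/well in HBSS/20 mM HEPES/0.1% BSA with 2 mM IBMX. Shift format: GLP1(9-36)NH2 dose-response with compound fixed at 10 or 3 µM; 30 min room temperature; cAMP by HTRF (665/620 nm ratio) after 1 h with lysis reagents; 4-parameter logistic fit; EC50 shift factor derived.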

Test [10] has the same target. In words: Positive allosteric modulator activity at human GLP-1R expressed in PSC-HEK293 cells in presence of EC20 level of GLP1(9-36)NH2 incubated for 30 mins by HTRF cAMP assay. The test is classed as functional, cell-based. In a few lines: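 Thaw-and-use PSC-HEK293 cells stably expressing human GLP-1R, 2000 cells/well in HBSS/20 mM HEPES/0.1% BSA with 2 mM IBMX. Enhancer format: compound dose-response plus fixed EC20 GLP1(9-36)NH2. Shift format: GLP1(9-36)NH2 dose-response plus 10 or 3 μM compound. 30 min at room temperature. EC50 from a 4-parameter logistic fit.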

Test [11] has the same target. In words: Positive allosteric modulator activity at human GLP-1R expressed in PSC-HEK293 cells assessed as potentiation of GLP1(9-36)NH2-induced cAMP accumulation by measuring shift in EC50 of endogenous GLP1(9-36)NH2 at 3 uM incubated for 30 mins by HTRF cAMP assay relative to control. Format: functional, cell-based. In a few lines:
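Thaw-and-use PSC-HEK293 cells stably expressing human GLP-1R, 2000 cells/well in HBSS/20 mM HEPES/0.1% BSA with 2 mM IBMX. Enhancer format: compound dose-response plus fixed EC20 GLP1(9-36)NH2. Shift format: GLP1(9-36)NH2 dose-response plus 10 or 3 μM compound. 30 min at room temperature. HTRF cAMP read after 1 h lysis (665/620 nm). EC50 from a 4-parameter logistic fit.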

The target in test [12] is Glucagon receptor (Homo sapiens) (UniProt P47871). As to the kind of experiment: Positive allosteric modulator activity at human GCGR expressed in PSC-HEK293 cells assessed as potentiation of GLP-1(9-36)NH2-induced cAMP accumulation incubated for 30 mins by HTRF cAMP assay relative to control. Format: functional, cell-based.

Molecules are shown by their SMILES. The source made the active and inactive calls. No cut-off for these calls is given here.

Glucagon receptor (Homo sapiens), sequence (P47871 whole entry): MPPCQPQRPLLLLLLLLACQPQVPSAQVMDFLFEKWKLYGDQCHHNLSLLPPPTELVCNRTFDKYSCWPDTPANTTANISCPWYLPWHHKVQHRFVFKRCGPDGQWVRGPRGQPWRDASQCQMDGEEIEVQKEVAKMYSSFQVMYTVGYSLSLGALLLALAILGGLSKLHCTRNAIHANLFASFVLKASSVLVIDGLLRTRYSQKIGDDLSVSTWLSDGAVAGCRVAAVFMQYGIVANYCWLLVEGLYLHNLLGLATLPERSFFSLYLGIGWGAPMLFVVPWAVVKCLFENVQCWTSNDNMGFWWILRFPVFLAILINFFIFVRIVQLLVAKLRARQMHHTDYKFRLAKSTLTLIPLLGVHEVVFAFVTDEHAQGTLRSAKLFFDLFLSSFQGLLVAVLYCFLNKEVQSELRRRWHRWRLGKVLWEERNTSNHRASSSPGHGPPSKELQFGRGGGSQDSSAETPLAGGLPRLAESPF
T1 sequence (P43220 whole entry): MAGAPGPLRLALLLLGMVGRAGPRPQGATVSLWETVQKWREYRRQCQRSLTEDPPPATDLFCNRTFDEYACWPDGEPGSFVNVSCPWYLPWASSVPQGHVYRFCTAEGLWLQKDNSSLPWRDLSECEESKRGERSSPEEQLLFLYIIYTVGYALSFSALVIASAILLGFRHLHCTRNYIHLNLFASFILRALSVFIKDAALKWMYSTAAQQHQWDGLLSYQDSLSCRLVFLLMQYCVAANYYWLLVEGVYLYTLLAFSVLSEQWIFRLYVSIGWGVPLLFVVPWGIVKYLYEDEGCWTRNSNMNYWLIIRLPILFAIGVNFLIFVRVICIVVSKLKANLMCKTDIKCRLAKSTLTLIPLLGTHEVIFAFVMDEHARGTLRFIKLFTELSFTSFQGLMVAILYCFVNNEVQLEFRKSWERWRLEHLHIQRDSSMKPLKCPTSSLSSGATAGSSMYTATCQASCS

By Emax is commonly meant the maximal effect, on the per cent scale that the assay sets. One may read the EC50 as the midpoint of the concentration-response curve. As to `CC(C)(C)OC(=O)n1c2c(c3ccccc31)C[C@H]1C(=O)N3C[C@@H](CC(=O)O)C[C@H]3[C@@H]2N1C(=O)CC1CCC(F)(F)CC1`, the result in test [1], in test [2], in [4], in [6], in [7] and in [12] was inactive. Also, the Emax in [3] turned out to be 102%. Further, the concentration for a half-maximal effect (EC50) in test [5] was found to be 0.13 µM; in [10], 0.005 µM. For the same compound, in [8], the inhibition result is “inactive”. In addition, the figures for the Ratio EC50 in [9] and in [11] were 8190 and 2220, respectively.

Regarding `CC(O)CCN1C[C@H]2c3c(c4ccccc4n3C(=O)OC(C)(C)C)C[C@@H](C1=O)N2C(=O)CC1CCC(F)(F)CC1` (some centres undefined), the result in test [1], in [2], in test [4], in test [6], in [7] and in [12] was inactive. The maximum response (Emax) in test [3] came to 100%. For the same compound, the EC50 in [5] was 0.04 µM; in test [10] it was 0.0015 µM. The inhibition entry in [8] is “Active”. Further, the figures for the Ratio EC50 in test [9] and in test [11] were 3140 and 526, respectively.

The values are drawn from ChEMBL document CHEMBL4354813, “Design, Synthesis, and Pharmacological Evaluation of Potent Positive Allosteric Modulators of the Glucagon-like Peptide-1 Receptor (GLP-1R)” (J Med Chem, 2020).
